Laboratory results reported in ChEMBL document CHEMBL1949540, “Dihydroagarofuran derivatives from the dried roots of Tripterygium wilfordii” (2012).
Calls of active or inactive are those of the source. No cut-off for these calls is given here.

These molecules were tested on Human alphaherpesvirus 2 (assay: Antiherpetic activity against HSV2 at 0.25 mg/ml by MTT assay).
Format: functional
Procedure, shortened: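 Anti-HSV2 test run by a previously reported method. Samples started at an initial concentration of 0.25 mg/mL and were assayed at several concentration levels. Four independent experiments were run at each level. Acyclovir was the positive control. The read-out was an MTT assay, with optical density measured on a multimode plate reader.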
`Nc1nc2c(ncn2COCCO)c(=O)[nH]1` [ACYCLOVIR] was tested, and the inhibition at 250 µg/mL was 60.6%. Molecule `CC1(C)O[C@]23[C@H](OC(=O)c4cccnc4)[C@H]1C[C@H](OC(=O)c1ccccc1)[C@]2(C)[C@@H](OC(=O)c1ccccc1)CC[C@]3(C)O` [REGELIDINE] has an inhibition at 250 µg/mL of 31.7%.

The molecules below were run on Human alphaherpesvirus 2 (assay: Antiherpetic activity against HSV2 at 0.5 mg/ml by MTT assay).
Format: functional
Procedure, shortened: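 Activity against HSV2 was assayed by a previously reported procedure. The initial concentration of test samples and of the acyclovir positive control was 0.5 mg/mL, and samples were tested at several concentration levels. Each level had four independent experiments. The end-point was an MTT assay read as optical density.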
For `CC(=O)OC[C@]12[C@H](OC(C)=O)[C@H](OC(C)=O)[C@@H]3[C@@H](OC(C)=O)[C@@]14O[C@@]3(C)COC(=O)c1cccnc1CC[C@H](C)C(=O)O[C@@H]([C@H](OC(C)=O)[C@@H]2OC(C)=O)[C@]4(C)O`, the inhibition was “inactive”. `CC(=O)OC[C@]12[C@H](OC(C)=O)[C@H](OC(C)=O)[C@@H]3[C@@H](OC(C)=O)[C@@]14O[C@@]3(C)COC(=O)c1cccnc1C(C)C(C)C(=O)O[C@@H]([C@H](OC(C)=O)[C@@H]2OC(C)=O)[C@]4(C)O` (stereo not given in full) was tested, and the inhibition was “inactive”. `CC(=O)OC[C@]12[C@H](OC(C)=O)[C@H](OC(C)=O)[C@@H]3[C@@H](OC(=O)c4ccccc4)[C@@]14O[C@@]3(C)COC(=O)c1cccnc1C(C)C(C)C(=O)O[C@@H]([C@H](OC(C)=O)[C@@H]2OC(=O)c1ccccc1)[C@]4(C)O` (stereo not given in full) was tested, and the inhibition was “inactive”. With `CC(=O)OC[C@]12[C@H](OC(C)=O)[C@H](OC(C)=O)[C@@H]3[C@@H](OC(C)=O)[C@@]14O[C@@]3(C)COC(=O)c1cccnc1CCC(C)(O)C(=O)O[C@@H]([C@H](OC(=O)c1ccccc1)[C@@H]2OC(C)=O)[C@]4(C)O` (stereo not given in full) the inhibition was “inactive”. `CC(=O)OC[C@]12[C@H](OC(C)=O)[C@H](OC(C)=O)[C@@H]3[C@@H](OC(C)=O)[C@@]14O[C@@]3(C)COC(=O)c1cccnc1CCC(C)(O)C(=O)O[C@@H]([C@H](O)[C@@H]2OC(C)=O)[C@]4(C)O` (stereo not given in full) was tested, and the inhibition was “inactive”. `CC(=O)OC[C@]12[C@H](OC(C)=O)[C@H](OC(C)=O)[C@@H]3[C@@H](OC(=O)c4ccccc4)[C@@]14O[C@@]3(C)COC(=O)c1cccnc1C(C)C(C)C(=O)O[C@@H]([C@H](OC(C)=O)[C@@H]2OC(C)=O)[C@]4(C)O` (stereo not given in full) gave an inhibition at 500 µg/mL of 22.3%. In the case of `CC(=O)OC[C@]12[C@H](OC(C)=O)[C@H](OC(C)=O)[C@@H]3[C@@H](O)[C@@]14O[C@@]3(C)COC(=O)c1cccnc1C(C)C(C)C(=O)O[C@@H]([C@H](OC(C)=O)[C@@H]2OC(C)=O)[C@]4(C)O` (stereo not given in full), the inhibition was “inactive”. With `CC(=O)OC[C@]12[C@H](OC(C)=O)[C@H](OC(=O)c3ccccc3)[C@@H]3[C@@H](O)[C@@]14O[C@@]3(C)COC(=O)c1cccnc1CC[C@H](C)C(=O)O[C@@H]([C@H](OC(C)=O)[C@@H]2OC(C)=O)[C@]4(C)O` the inhibition was “inactive”. In the case of `CC(=O)OC[C@]12[C@H](OC(C)=O)C(=O)[C@@H]3[C@@H](OC(C)=O)[C@@]14O[C@@]3(C)COC(=O)c1cccnc1CCC(C)(OC(C)=O)C(=O)O[C@@H]([C@H](OC(=O)c1ccoc1)[C@@H]2OC(C)=O)[C@]4(C)O` (stereo not given in full), the inhibition was “inactive”. With `CC(=O)OC[C@]12[C@H](OC(C)=O)[C@H](OC(C)=O)[C@@H]3[C@@H](OC(C)=O)[C@@]14O[C@@]3(C)COC(=O)c1cccnc1CCC(C)C(=O)O[C@@H]([C@H](OC(=O)c1ccccc1)[C@@H]2OC(C)=O)[C@]4(C)O` (stereo not given in full) the inhibition was “inactive”. For `Nc1nc2c(ncn2COCCO)c(=O)[nH]1` [ACYCLOVIR], the inhibition at 500 µg/mL was 66.3%. In the case of `CC(=O)OC[C@]12[C@H](OC(C)=O)[C@H](OC(C)=O)[C@@H]3[C@@H](OC(C)=O)[C@@]14O[C@@]3(C)COC(=O)c1cccnc1CCC(C)C(=O)O[C@@H]([C@H](OC(=O)c1ccco1)[C@@H]2OC(C)=O)[C@]4(C)O` (stereo not given in full), the inhibition was “inactive”. In the case of `CC(=O)OC[C@]12[C@H](OC(C)=O)[C@H](OC(=O)c3cccnc3)[C@@H]3[C@@H](OC(C)=O)[C@@]14O[C@@]3(C)COC(=O)c1cnccc1C(C)C(C)C(=O)O[C@@H]([C@H](OC(C)=O)[C@@H]2OC(C)=O)[C@]4(C)O` (stereo not given in full), the inhibition was “inactive”. For `CC(=O)OC[C@]12[C@H](OC(C)=O)[C@H](OC(C)=O)[C@@H]3[C@@H](OC(C)=O)[C@@]14O[C@@]3(C)COC(=O)c1cccnc1CCC(C)(OC(=O)c1ccoc1)C(=O)O[C@@H]([C@H](OC(=O)c1ccccc1)[C@@H]2OC(C)=O)[C@]4(C)O` (stereo not given in full), the inhibition was “inactive”. For `CC1(C)O[C@]23[C@H](OC(=O)c4cccnc4)[C@H]1C[C@H](OC(=O)/C=C/c1ccccc1)[C@]2(C)[C@@H](OC(=O)c1ccccc1)CC[C@]3(C)O`, the inhibition was “inactive”. In the case of `CC(=O)OC[C@]12[C@H](OC(C)=O)[C@H](OC(C)=O)[C@@H]3[C@@H](OC(C)=O)[C@@]14O[C@@]3(C)COC(=O)c1cccnc1CCC(C)(O)C(=O)O[C@@H]([C@H](OC(=O)c1ccco1)[C@@H]2OC(C)=O)[C@]4(C)O` (stereo not given in full), the inhibition was “inactive”. `CC(=O)OC[C@]12[C@H](OC(C)=O)[C@H](OC(C)=O)[C@@H]3[C@@H](OC(C)=O)[C@@]14O[C@@]3(C)COC(=O)c1cccnc1CCC(C)(OC(C)=O)C(=O)O[C@@H]([C@H](OC(=O)c1ccoc1)[C@@H]2OC(C)=O)[C@]4(C)O` (stereo not given in full) was tested, and the inhibition was “inactive”. With `CC(=O)OC[C@]12[C@H](OC(C)=O)[C@H](OC(C)=O)[C@@H]3[C@@H](OC(C)=O)[C@@]14O[C@@]3(C)COC(=O)c1cnccc1C(C)C(C)C(=O)O[C@@H]([C@H](OC(C)=O)[C@@H]2OC(C)=O)[C@]4(C)O` (stereo not given in full) the inhibition was “inactive”.
